Results on one molecule are retold here after ChEMBL document CHEMBL2203206, “Hesperetin: an inhibitor of the transforming growth factor-β (TGF-β) signaling pathway” (Eur J Med Chem, 2012).

In data set [1] the target is TGF-beta receptor type-2 (Homo sapiens) (UniProt P37173). Kind of data set: Displacement of biotinylated TGF-beta1 from human TGF-beta type 2 receptor at 100 uM after 1 hr by avidin-FITC-based flow cytometry. In outline:
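HeLa cells were incubated 1 h with 0.1% DMSO or 100 μM compound in the presence of biotinylated TGF-β1. Bound ligand was detected with avidin-FITC and fluorescence intensity read by flow cytometry.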
(Flow cytometry measures light scatter and fluorescence of single cells or particles in a stream.)

For data set [2] the target is unchanged. Kind of data set: Inhibition of TGF-beta1 induced TGF-beta type 2 receptor dimerization in human HeLa cells at 100 uM after 1 hr by single-molecule fluorescence microscopy. It counts as cell-based. In outline: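 HeLa cells were transfected for 4 h with TβRII-GFP plasmid (0.2 μg/mL) to give low expression. They were given 0.1% DMSO or 100 μM compound for 1 h, then 15 min with 10 ng/mL TGF-β1 where stimulated. Live-cell TIRF imaging used 488-nm excitation at 10 Hz for 200 frames. Spot intensities were fitted with Gaussians to give monomer/dimer fractions; purified GFP served as monomer reference.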

For data set [3], the system named is HeLa. Kind of data set: Antagonist activity at human TGF-beta receptor in HeLa cells assessed as reduction in TGF-beta1-induced Smad3 phosphorylation at 100 uM after 1 hr by Western blot analysis. It is filed as functional, cell-based. In outline: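 Starved HeLa cells given 0.1% DMSO vehicle or 100 μM compound for 1 h, with or without TGF-β1. Lysates in Laemmli buffer were denatured 10 min at 95°C and run on 7.5% SDS gels, then transferred to PVDF. Blots were probed with p-Smad3 and Smad3 antibodies (1:1000) and detected by ECL.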
On the technique in general: A western blot detects proteins with antibodies after separation by electrophoresis.

For data set [4], the system named is HeLa. Kind of data set: Antagonist activity at human TGF-beta receptor in HeLa cells assessed as suppression of nuclear translocation of Smad3 at 100 uM after 1 hr by immunofluorescence imaging. It counts as functional, cell-based. In outline:
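HeLa cells were grown 24 h, then serum-starved 24 h and treated 1 h with 0.1% DMSO or 100 μM compound, ± TGF-β1. Cells were fixed in 4% paraformaldehyde, permeabilized with 0.1% Triton X-100 and blocked with 1% BSA/PBST. Staining used anti-Smad3 (1:200, overnight) and Alexa 488 secondary (1:500), imaged by confocal microscopy.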

Data set [5] deals with HeLa. Kind of data set: Antagonist activity at human TGF-beta receptor in HeLa cells assessed as reduction in TGF-beta1-induced p21 expression at 100 uM after 24 hrs by Western blot analysis. It counts as functional, cell-based. In outline: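 Starved HeLa cells exposed to vehicle (0.1% DMSO) or 100 μM compound for 24 h, with or without TGF-β1. Lysates were denatured at 95°C and separated on 7.5% SDS gels. PVDF blots were probed with anti-p21 (1:1000) and read by enhanced chemiluminescence.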

Data set [6] deals with HeLa. Briefly: Antimigratory activity against human HeLa cells assessed as inhibition of TGF-beta1-induced cell migration at 100 uM after 24 hrs by scratch motility assay. It is filed as functional, cell-based. In outline: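 Confluent HeLa monolayers (1 × 10^6 cells/well), starved 24 h, were scratched with a pipette tip and washed. They then received 0.1% DMSO or 100 μM compound ± TGF-β1 for 24 h. Cells in five random fields of the scratch were counted and averaged per field.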

Data set [7] has as its system HeLa. Kind of data set: Cytotoxicity against human HeLa cells at 1 to 200 uM after 24 hrs by MTS proliferation assay. It is filed as cell-based. In outline: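 HeLa cells were seeded at 1 × 10^4 per well in complete medium for 24 h. They were then exposed to vehicle (0.1% DMSO) or 0–200 μM compound for 24 h. Proliferation was read with a CellTiter 96 Aqueous non-radioactive (MTS-type) assay.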
A general note: Formazan colour is commonly taken as a measure of viable cells.

Data set [8] has as its target TGF-beta receptor type-2 (Homo sapiens) (UniProt P37173). Kind of data set: Inhibition of TGF-beta1 induced TGF-beta type 2 receptor dimerization in human HeLa cells assessed as receptor dimers by bleaching-step counting assay (reference value: 39.9 +/- 2.5%). It is filed as cell-based. Also noted: scale not given: the % may be the effect or the level left.
The test system of data set [9] is HeLa. Kind of data set: Antimigratory activity against human HeLa cells assessed as inhibition of TGF-beta1-induced cell invasion across collagen matrix at 100 uM after 24 hr by collagen-based cell Invasion assay.

The source made the active and inactive calls. No cut-off for these calls is given here.

TGF-beta receptor type-2 (Homo sapiens), sequence (P37173 whole entry): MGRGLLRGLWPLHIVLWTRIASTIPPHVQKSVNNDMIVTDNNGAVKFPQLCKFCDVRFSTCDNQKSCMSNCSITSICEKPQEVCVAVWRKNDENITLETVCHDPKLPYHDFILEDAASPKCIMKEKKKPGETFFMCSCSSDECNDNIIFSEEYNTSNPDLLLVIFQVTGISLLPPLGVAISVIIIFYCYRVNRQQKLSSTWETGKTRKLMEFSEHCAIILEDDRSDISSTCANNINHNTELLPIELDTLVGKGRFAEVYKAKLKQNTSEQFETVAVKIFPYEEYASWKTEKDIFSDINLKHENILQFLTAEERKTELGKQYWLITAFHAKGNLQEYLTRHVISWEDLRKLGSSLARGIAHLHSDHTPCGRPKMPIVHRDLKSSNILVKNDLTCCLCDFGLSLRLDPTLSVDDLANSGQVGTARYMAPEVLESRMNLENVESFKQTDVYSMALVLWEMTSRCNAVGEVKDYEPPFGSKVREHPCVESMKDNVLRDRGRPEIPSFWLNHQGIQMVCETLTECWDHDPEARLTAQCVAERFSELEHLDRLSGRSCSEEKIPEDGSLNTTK

With `COc1ccc([C@@H]2CC(=O)c3c(O)cc(O)cc3O2)cc1O` [HESPERETIN], the result in data set [1] was Active. Further, the inhibition in [2] was 19.9%. The inhibition result in [3], in [4], in data set [5], in data set [6] and in [9] was “Active” in each case. For the same molecule, the Activity entry in data set [7] is “Non-toxic”; in [8], 19.5%.

As usually defined, the inhibition is how much of the control response was suppressed.
